The source of these data is PubChem BioAssay AID588479 (NMMLSC, 2011).

SMILES strings stand for the structures. Records with an inconclusive call do not appear. The source made the active and inactive calls.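 How the source made its calls: active means eight-GTPase mean potency score over 50, needing half-effect dose up to 10 µM and response span 30% or more; inconclusive means no clear call, values can overlap the other calls; inactive means the rest.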

What is called EC50 is the concentration giving half of the maximal effect.

Experiment in all cases: inhibitors of GTP binding to eight small GTPases, SAR follow-up, biochemical, round 1 SAR, Mg buffer, multiplex flow cytometry (AID 588479)
Background: In flow cytometry, cells or beads pass a laser one at a time.

One assay has as its target Cdc42ACT. The settings on record: multiplex GST-GTPase beads, Bodipy-GTP binding, constitutively active; for response, lower = inhibition: at 100 µM (top of the series). In a few lines: (§1)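 Test system: GST-GTPase bead multiplex, wild-type and constitutively active forms. Medium: mg buffer, pH 7.5, with 1 mM MgCl2. Reagent: Bodipy-FL-GTP at 100 nM final. Schedule: binding incubation 40–45 min, 4 °C. Technique: flow cytometry, green median fluorescence per bead. Control set: DMSO wells as high control, 0.5 mM unlabeled GTP as low control.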

Another assay has as its target Cdc42WT. Conditions: multiplex GST-GTPase beads, Bodipy-GTP binding, wild type; for response, lower = inhibition: at 100 µM (top of the series). In a few lines: as §1
For another assay, the target named is RacACT. Conditions: multiplex GST-GTPase beads, Bodipy-GTP binding, constitutively active; for response, lower = inhibition: at 100 µM (top of the series). The essentials: as §1
The target of a further assay is RacWT. The settings on record: multiplex GST-GTPase beads, Bodipy-GTP binding, wild type; for response, lower = inhibition: at 100 µM (top of the series). In a few lines:
as §1

A further assay deals with RhoWT. Conditions: multiplex GST-GTPase beads, Bodipy-GTP binding, wild type; for response, lower = inhibition: at 100 µM (top of the series). In a few lines: as §1
For another assay, the target named is RasACT. Conditions: multiplex GST-GTPase beads, Bodipy-GTP binding, constitutively active. In a few lines: as §1

Regarding `CC1(C)Cc2c(sc(NC(=S)NC(=O)c3cccc(F)c3)c2C(=O)O)CO1`, the concentration giving a half-maximal response (EC50) is 465 nM on Cdc42ACT; 493 nM on Cdc42WT; 466 nM at RacACT; 471 nM at RacWT; 499 nM at RhoWT.
`CCOC(=O)c1c(N)sc2ccccc12`: the “response, lower = inhibition” value on Cdc42ACT, on Cdc42WT, at RacACT, at RacWT and at RhoWT was “inactive” in each case.
In the case of `CCOC(=O)c1c(NC(=O)Nc2ccc(C)cc2)sc2c1CCN(C)C2`, the “response, lower = inhibition” value on Cdc42ACT was “inactive”.
`CC1(C)Cc2c(sc(NC(=S)NC(=O)c3ccccc3Br)c2C(=O)O)CO1`: the “response, lower = inhibition” value on Cdc42ACT and on RacWT was “inactive” throughout. Also, the half-maximal effective concentration (EC50) on Cdc42WT is 69 nM; at RacACT it was 71 nM; at RhoWT, 70 nM.
Turning to `CC1(C)Cc2c(sc(NC(=S)Nc3ccccc3)c2C(=O)O)CO1`, the “response, lower = inhibition” value at Cdc42ACT, at Cdc42WT, on RacACT, at RacWT and on RhoWT was “inactive” each time. The EC50 on RasACT is 1780 nM.
Consider `CC1(C)CCc2sc(NC(=S)NC(=O)c3ccccc3)c(C(=O)O)c2C1`, for which the concentration giving a half-maximal response (EC50) was 106 nM at Cdc42ACT; 99 nM on Cdc42WT; 109 nM at RacACT; 89 nM on RacWT; 81 nM at RhoWT.
Consider `CC1(C)Cc2c(sc(NC(=S)NC(=O)c3cccc(Br)c3)c2C(=O)O)CO1`, for which the “response, lower = inhibition” value at Cdc42ACT, on Cdc42WT, on RacACT, on RacWT and on RhoWT was “inactive” in each case.
With `Cc1ccc(NC(=O)Nc2sc3c(c2C(=O)O)CCN(C)C3)cc1`, the “response, lower = inhibition” value on Cdc42ACT, at Cdc42WT, on RacACT, on RacWT and on RhoWT was “inactive” each time.
Turning to `CC1(C)Cc2c(sc(NC(=S)NC(=O)c3ccccc3F)c2C(=O)O)CO1`, the EC50 is 60 nM on Cdc42ACT; 64 nM at Cdc42WT; 59 nM at RacACT; 58 nM at RacWT; 65 nM at RhoWT.
As for `COc1ccc(C(=O)NC(=S)Nc2sc3c(c2C(=O)O)CC(C)(C)OC3)cc1`, the EC50 on Cdc42ACT is 143 nM; on Cdc42WT it was 127 nM; at RacACT it was 142 nM; at RacWT it was 133 nM; on RhoWT it was 139 nM.
Regarding `COC(=O)c1c(N)sc2c1CC(C)(C)OC2`, the “response, lower = inhibition” value at Cdc42ACT is “inactive”.
Turning to `CC1(C)Cc2c(sc(NC(=S)NC(=O)c3ccc(Br)cc3)c2C(=O)O)CO1`, the concentration giving a half-maximal response (EC50) at Cdc42ACT is 170 nM; on Cdc42WT, 154 nM; at RacACT, 204 nM; at RacWT, 214 nM; on RhoWT it was 280 nM.
For the compound `COc1cccc(C(=O)NC(=S)Nc2sc3c(c2C(=O)O)CC(C)(C)OC3)c1`, the EC50 at Cdc42ACT was 122 nM; on Cdc42WT, 118 nM; on RacACT it was 122 nM; on RacWT it was 141 nM; on RhoWT, 111 nM.
As for `CCOC(=O)c1c(NC(=O)Nc2ccc(F)cc2)sc2c1CCN(C)C2`, the “response, lower = inhibition” value at Cdc42ACT is “inactive”.
Take `CC1(C)Cc2c(sc(NC(=O)Cc3ccccc3)c2C(=O)O)CO1`: the “response, lower = inhibition” value on Cdc42ACT, at Cdc42WT, at RacACT, at RacWT and on RhoWT was “inactive” each time.
